Screens: PubChem BioAssay, Johns Hopkins Ion Channel Center
Kir21 inh: Kir2.1 (mouse) channel inhibition; P35561; HEK293-Kir2.1, FluxOR thallium flux fluorescence; active compounds read low; B-score at 10 µM; actives 0.85% (n = 310,000);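 active = fluorescence ratio B-score at or below minus 3 SD of library scores, with starting-brightness B-score within 2 SD, cut at about -4.2 in these data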;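 also: channel flux triggered by added potassium and thallium sulfate stimulus; B-score of peak minus minimum fluorescence over baseline after thallium stimulus; more negative B-score means stronger Kir2.1 block with less thallium influx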
KCNQ1 pot: potentiates or activates the human KCNQ1 potassium channel | P51787 | CHO-K1 KCNQ1, thallium flux FluxOR fluorescence; active compounds read high | B-score at 10 µM | actives 0.35% (n = 310,000) | AID 2648;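 active = fluorescence ratio B-score, a plate-corrected score, at least three library SD, with initial intensity B-score within 5 SD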
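Schedule – 37 °C overnight plating, 90-min dark dye load, 20-min compound pretreatment · System – stable KCNQ1 CHO-K1 line · Probe or stimulus – thallium- and potassium-containing depolarizing buffer · Measured by – kinetic FluxOR fluorescence, 10 s baseline plus 110 s post-stimulus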
KCNK9 inh: blocks the human KCNK9 two-pore domain potassium channel | Q9NPC2 | HEK293 KCNK9, FluxOR thallium flux fluorescence; active compounds read low | B-score at 10 µM | actives 1.2% (n = 310,000);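 active = ratio B-score over 3 SD below the library mean, with starting fluorescence within 5 SD of its mean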;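 also: negative B-score means less thallium flux so channel inhibition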
hERG rescue: hERG (human) protection from proarrhythmic block; actives 0.51% (n = 310,000); Q12809; CHO-hERG, FluxOR thallium flux, dofetilide IC70 present; activation (rescue from dofetilide block), less the hit threshold, % at 10 µM;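 active = activation above the mean of controls blocked by dofetilide plus 5 SD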;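 also: thallium influx through hERG after potassium depolarization seen as dye fluorescence rise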
KCNQ1 block: human KCNQ1 channel inhibition; P51787; CHO-K1 KCNQ1, FluxOR thallium flux fluorescence; active compounds read high; B-score at 10 µM; actives 1.3% (n = 310,000); AID 2642;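 active = compounds whose thallium flux B-score, printed positive for inhibition, exceeds three library SD while starting fluorescence stays within three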;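 also: channel opened by potassium depolarization with thallium stimulus after 20 min compound exposure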
KCNK3 inh: human KCNK3 channel inhibition, primary screen; actives 0.84% (n = 340,000); AID 602410; B-score at 10 µM; O14649; CHO-KCNK3 thallium flux, FluxOR fluorescence; active compounds read low;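 active = B-score under library mean minus 4 SD, starting fluorescence ratio at most library mean plus 5 SD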;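 also: more negative B-score means stronger inhibition of thallium flux through KCNK3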
Target sequence (O14649 whole entry, looked up): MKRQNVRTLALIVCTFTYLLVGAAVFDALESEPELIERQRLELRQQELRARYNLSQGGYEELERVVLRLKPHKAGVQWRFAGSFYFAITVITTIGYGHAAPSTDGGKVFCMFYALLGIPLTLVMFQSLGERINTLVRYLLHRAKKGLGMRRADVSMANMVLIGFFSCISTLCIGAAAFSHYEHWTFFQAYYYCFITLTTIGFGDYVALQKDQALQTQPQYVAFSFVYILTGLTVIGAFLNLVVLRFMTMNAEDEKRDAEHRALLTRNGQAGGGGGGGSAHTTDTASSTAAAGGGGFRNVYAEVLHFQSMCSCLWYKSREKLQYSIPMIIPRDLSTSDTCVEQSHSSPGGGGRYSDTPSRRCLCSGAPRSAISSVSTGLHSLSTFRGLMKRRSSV
Numbers without * were called inactive; i = inactive; / = not tested or not shown. Compounds with a hit are over-represented: about 3.7% of the library has one in this group of screens.

SMILES | Kir21 inh | KCNQ1 pot | KCNK9 inh | hERG rescue | KCNQ1 block | KCNK3 inh
CC1c2ccsc2CCN1S(=O)(=O)c1ccccc1 (stereo unspecified) | -6.8* | i | i | -15 | i | i
COc1cc(/C=N/Nc2nc(N3CCCC3)nc(N3CCCC3)n2)ccc1OCc1ccccc1F | -1 | i | i | 11* | i | i
CCCCn1nc(C(=O)NC2CCCCCC2)c2ccccc2c1=O | / | / | / | / | / | i
CC1Cc2ccccc2N1C(=S)NC(=O)c1cccc(Br)c1 (stereo unspecified) | -0.9 | 92* | i | 80* | i | i
COC(=O)C1=C(C)N(Cc2ccccc2)C(=NCc2ccc(OC)cc2)N[C@H]1c1cccc(F)c1 | -9.6* | i | i | -18 | i | i
COc1ccc(C2C(C(C)=O)=C(Nc3ccccc3)CC(C)(O)C2C(C)=O)cc1OC (stereo unspecified) | -0.26 | i | i | 3 | i | i
C/C(=N\NC(=O)CSCc1ccccc1Cl)c1cc(O)ccc1O | -2 | i | i | 4.7* | i | i
O=C(NCc1ccco1)c1ccc(N2CCCCC2)c([N+](=O)[O-])c1 | 0.01 | i | i | -7 | i | i
Cc1cc(C)nc(Sc2c(C)n[nH]c2C)n1 | -1.7 | i | i | 5.1* | i | i
Cc1ccc(OCC(=O)NNC(=S)NC(=O)c2cccs2)c(C)c1 | -0.95 | 34* | i | -16 | i | i
C[C@@H]1CN([C@H](C)CO)C(=O)Cc2cc(NC(=O)CCC(F)(F)F)ccc2O[C@@H]1CN(C)S(=O)(=O)c1ccccc1 | / | / | / | / | / | i
Cc1c(Cc2ccc3c(c2)OCO3)sc(NC(=O)C(C)(C)C)c1C#N | 0.94 | i | -7.6* | -5 | i | i
CCCCn1c(SCC(=O)Nc2cc(C)on2)nc2ccsc2c1=O | -0.36 | i | i | -7 | i | i
COc1cc(CNC2CCCC2)cc(Cl)c1OCc1ccccc1Cl | -9.3* | i | i | -27 | i | i
CC1=CC(C)(C)n2c(O)c(N=N)c3cc(C)cc1c32 | -8.7* | i | i | -10 | i | i
CC(=O)c1ccc(OCC(=O)Nc2ccccc2C(=O)NC2CC2)cc1 | 1.1 | i | i | -10 | i | i
CCS(=O)(=O)c1ncc(Cl)c(C(=O)Nc2ccc(S(=O)(=O)N3CCCC(C)C3)cc2)n1 (stereo unspecified) | 1.8 | i | i | -8 | i | i
COc1ccc(/C=N/Nc2cc(C)nc3c(C)cccc23)cc1 | -0.72 | i | i | -26 | 6* | i
CCNC(=S)Nc1ccc(Oc2ccccc2)cc1 | -0.73 | i | i | -8 | i | i
Cc1nn(-c2ccccc2)c(Cl)c1C1C(C#N)=C(N)OC2=C1C(=O)CCC2 (stereo unspecified) | 1.3 | i | i | 5.4* | i | i
CCCn1cc(SCC(=O)NCc2ccc3c(c2)OCO3)c2ccccc21 | 0.47 | i | i | -11 | i | i
Nn1c(SCC(=O)NNC(=O)c2ccccc2)nnc1-c1ccccc1F | -0.89 | i | i | -16 | i | i
COc1ccccc1N1N=C(c2ccc([N+](=O)[O-])cc2)CC1c1ccccc1 (stereo unspecified) | -0.04 | i | i | -14 | 12* | i
Cc1sc2ncnc(N3CCC(C(=O)N(C)CC(=O)Nc4ccc(Cl)c(C(F)(F)F)c4)CC3)c2c1C | 1.4 | i | i | -14 | 9* | i
COC(=O)c1ccc(C(=O)OC)c(NC(=O)CCc2ccc(C)o2)c1 | 1.3 | i | i | 45* | i | i
SMILES | Kir21 inh | KCNQ1 pot | KCNK9 inh | hERG rescue | KCNQ1 block | KCNK3 inh
COCCCNCC(O)C(F)(F)F (stereo unspecified) | -1 | i | i | -13 | i | i
CCN(CCCNC(=O)CN1C(=O)COc2ccc(S(=O)(=O)N3CCC(C)CC3)cc21)Cc1ccccc1 | -1.8 | i | i | -6 | i | i
Cc1cc(C)c2sc(NC(=O)C3=COCCO3)nc2c1 | 0.02 | i | i | -9 | i | i
Cc1ccccc1NC(=O)Cc1nc(COC(=O)C(NC(=O)c2ccccc2C)C(C)C)cs1 (stereo unspecified) | / | / | / | / | / | i
COc1ccc(C)cc1NC(=O)C(c1ccccc1)N1CCN(CC(=O)NC2CC2)CC1 (stereo unspecified) | / | / | / | / | / | i
COc1ccc(-c2oc3cccnc3c2C#CC2(O)CCCCC2)cc1 | 0.74 | i | i | -5 | 6* | i
